The results in this text go back to ChEMBL document CHEMBL4513216, “Probing the Open Global Health Chemical Diversity Library for Multistage-Active Starting Points for Next-Generation Antimalarials” (ACS Infect Dis, 2020).

SMILES strings stand for the structures.

The nature of the series: Toxicity liver stage against HepG2, at 10uM. The series is classed as cell-based. More on the design: test concentration 10 uM, cell line HepG2-A16-CD81EGFP. Particulars: human, HepG2-A16-CD81EGFP cells; read-out: INHIBITION
The procedure, abridged:
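Uninfected HepG2-A16-CD81EGFP cells, 3 × 10^3 per well, 1536-well, plated on prespotted compound at 10 μM final, parasite-free screening media added to match infected plates; puromycin 10 μM positive, DMSO 0.5% negative; run in parallel with 48 h PbLuc assay at 37 °C, 5% CO2; viability by CellTiter-Glo luminescence, normalized to controls.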
Regarding `F[C@@H]1CN(CC2CC2)C[C@@H]1OCc1nc2ccccc2o1`, the cytotoxicity at 10 µM came to 1.97%.

On to `COc1ccc(C(=O)NC[C@H]2COCc3nc4cc(C)ccc4n32)cc1`, for which the cytotoxicity at 10 µM was 2.52%.

In the case of `O=C(NC[C@H]1OC[C@@H](NC2CCC(F)(F)CC2)[C@@H]1O)c1cccs1`, the cytotoxicity at 10 µM is -7.34%.

With `CCn1nnc(NCc2ccccc2OCc2ccc(Cl)cc2)n1`, the cytotoxicity at 10 µM is -0.139%.

`CC(C)(C)OC(=O)Cn1cccc(S(=O)(=O)N2CCCC2)c1=O`: the cytotoxicity at 10 µM came to 5.54%.

For `O=C(Cn1cnc(-c2cccs2)cc1=O)Nc1cccnc1`, the cytotoxicity at 10 µM is -3.69%.

On to `O=C(Cc1cccs1)N1CCOCC1CO` (stereo unspecified), for which the cytotoxicity at 10 µM is -4.63%.

In the case of `COC1(CNC(=O)c2ccc3nsnc3c2)CCSC1` (stereo unspecified), the cytotoxicity at 10 µM is -1.36%.

Take `Cc1ccc(CN2C[C@H](N(C)Cc3cncnc3)[C@H]3OCCC[C@H]32)o1`: the cytotoxicity at 10 µM was -149%.

For `CC(=O)N1CC(=O)N(c2ccsc2)CC12CCN(Cc1ccoc1)C2` (stereo unspecified), the cytotoxicity at 10 µM was 5.56%.

Turning to `O=C(c1cccs1)N1CCCn2c(nc(CN3CCCC3)cc2=O)C1`, the cytotoxicity at 10 µM was -3.32%.

Regarding `Cc1ccc(N2CCCc3sc(C(=O)NCCO)nc32)nn1`, the cytotoxicity at 10 µM stood at 13.3%.

As for `COC[C@@]12CCO[C@@H]1CCN(C(=O)COc1ccc(C)cc1)C2`, the cytotoxicity at 10 µM was 1.39%.

Turning to `Cc1nc(CN2CC3(CCN(c4nccs4)C3)CC2=O)cs1` (stereo unspecified), the cytotoxicity at 10 µM is -0.646%.

For the compound `O=c1c2sccc2nc2n1CCN(Cc1cccs1)CC2`, the cytotoxicity at 10 µM is 4.27%.

On to `Cc1ccc(C2CN(CCCC#N)CCO2)c(C)c1` (stereo unspecified), for which the cytotoxicity at 10 µM is -2.16%.

On to `COCC(O)CN1CCC(NC(=O)c2cscc2C)CC1` (stereo unspecified), for which the cytotoxicity at 10 µM was -4.51%.

Turning to `Cc1nc(CN(C)C(=O)Nc2cccc(COC(C)C)c2C)no1`, the cytotoxicity at 10 µM was 3.95%.

Consider `CCc1ccc(C(=O)NC[C@H]2CCCN2C(=O)c2ccc(CC)o2)o1`, for which the cytotoxicity at 10 µM was -5.54%.

Turning to `c1ccc(-c2nc(SCc3nnc(C4CC4)o3)n[nH]2)nc1`, the cytotoxicity at 10 µM is -1.78%.

In the case of `CN(C)CCn1cc(NC(=O)NC(C)(C)c2nccs2)cn1`, the cytotoxicity at 10 µM is -2.85%.

For the compound `N#CC(NC(=O)CC(F)(F)F)c1ccsc1` (stereo unspecified), the cytotoxicity at 10 µM worked out at 7.61%.

For the compound `COC(=O)c1oc(CNC(C)(C)CO)cc1C`, the cytotoxicity at 10 µM stood at 10.5%.

Consider `O=C(NC1CC1)c1cc(Cl)ccc1-n1cnnn1`, for which the cytotoxicity at 10 µM came to 3.73%.

On to `Cc1ccc(N(CCC#N)C(=O)CN2CCCC2c2cccs2)cc1` (stereo unspecified), for which the cytotoxicity at 10 µM is -3.75%.

As for `COc1c(CNCc2ccccc2Cn2cncn2)c(C)nn1C`, the cytotoxicity at 10 µM was determined as 1.56%.

On to `Cc1csc(NC(=O)c2cccnc2N2CCOCC2)n1`, for which the cytotoxicity at 10 µM is -4.75%.

Regarding `Cc1nccn1C1CCCN(C(=O)c2cnn(C)c2C2CC2)C1` (stereo unspecified), the cytotoxicity at 10 µM was -5.92%.

As for `Cc1ccc(CCNC(=O)N2CCC(Cc3cnn(C)c3)C2)cn1` (stereo unspecified), the cytotoxicity at 10 µM was 3.71%.

With `Cn1c(=O)oc2ccc(NC(=O)N3CCc4ccccc4C3)cc21`, the cytotoxicity at 10 µM is -5.66%.

As to `Cc1ccccc1C1CN(c2cnn(C)c(=O)c2Cl)CCO1` (stereo unspecified), the cytotoxicity at 10 µM is -19.4%.

With `CC(C)(C)CCNC(=O)c1ccc(Cl)c(NS(C)(=O)=O)c1`, the cytotoxicity at 10 µM was -3.85%.

Turning to `COCC(C)(C#N)NC(=O)COc1ccccc1Br` (stereo unspecified), the cytotoxicity at 10 µM was 5.67%.

Turning to `COCCN1CCN(CC(=O)N(C)Cc2ccc(C)o2)CC1C` (stereo unspecified), the cytotoxicity at 10 µM is -127%.

Turning to `CCc1nc(CC(=O)N2CCC(C(=O)N3CCCC3)CC2)cs1`, the cytotoxicity at 10 µM was -2.71%.

Take `COc1ccc(C(C#N)NC(=O)CC2=CCCCC2)c(OC)c1` (stereo unspecified): the cytotoxicity at 10 µM came to 10.7%.

Consider `CC(=O)N1CCCN(C(=O)NCCCc2cn[nH]c2C)CC1`, for which the cytotoxicity at 10 µM was -9.67%.

Take `CC(C)(C)OC(=O)NC1(c2noc(-c3ccco3)n2)CCC1`: the cytotoxicity at 10 µM is -0.657%.

Turning to `CC(C)OCCOCC(O)CN(C)C(=O)Nc1ccc(F)cc1Cl` (stereo unspecified), the cytotoxicity at 10 µM came out at 10.7%.

In the case of `O=C(NC1CCN(c2ncccc2F)C1)c1cccc(-n2ccnc2)c1` (stereo unspecified), the cytotoxicity at 10 µM is 9.49%.

`CCSCCC(=O)Nc1ncn(CC(=O)NCc2ccccc2)n1`: the cytotoxicity at 10 µM was found to be 20%.

In the case of `CSc1cccc(NC(=O)N2CCC3(CCC(=O)N(C4CC4)C3)CC2)c1`, the cytotoxicity at 10 µM was determined as 9.27%.

For the compound `CS(=O)(=O)CCN1C[C@H](NC(=O)c2cnc(O)cn2)[C@@H](C2CC2)C1`, the cytotoxicity at 10 µM came out at 9.24%.

In the case of `COc1ccc(OCC2CCCN(c3nc(CO)cs3)C2)cc1` (stereo unspecified), the cytotoxicity at 10 µM was -0.715%.

Turning to `CN1CCCN(C[C@@H]2CN(C(=O)CCc3cn[nH]c3)C[C@@H]2CO)CC1`, the cytotoxicity at 10 µM turned out to be 2.72%.

Take `Cc1nonc1C1CCCN1CCC(=O)N1CCc2ccccc2C1` (stereo unspecified): the cytotoxicity at 10 µM is -11.2%.

`CC(C)(C)c1ncc2c(n1)CN(C(=O)c1ccc(-n3cnnn3)cc1)C2`: the cytotoxicity at 10 µM was -1.98%.

Take `Cc1nc(CCNC(=O)C2CCN(C(C)C)CC2)sc1Cl`: the cytotoxicity at 10 µM was -8.06%.

With `O=C(NC1CCCN(CCc2ccccc2)C1)c1ccccn1` (stereo unspecified), the cytotoxicity at 10 µM is -5.42%.

As for `COCCC1CCN(CC(C)n2cnc3ccccc32)CC1` (stereo unspecified), the cytotoxicity at 10 µM came to 6.67%.

On to `CCN1CCN(C[C@H]2CC[C@@H](Cc3ccc4c(c3)OCO4)O2)CC1`, for which the cytotoxicity at 10 µM is -5.97%.

As for `CN(C)CCO[C@H]1C[C@@H](O)C12CCN(c1nccc3ccccc13)CC2`, the cytotoxicity at 10 µM came out at 2.2%.

In the case of `CCOCC(=O)N1CCC(c2nccn2CC2CC2)CC1`, the cytotoxicity at 10 µM is -7.18%.

`CC(=O)NC1CCN(c2cc(-c3ccccc3)nc3c(C)c(C)nn23)C1` (stereo unspecified): the cytotoxicity at 10 µM is -3.98%.

On to `CCOc1cc(C(=O)NS(=O)(=O)c2cccc(C#N)c2)ccc1OC`, for which the cytotoxicity at 10 µM was -6.69%.

On to `COc1cccc(NC(=O)NCC(O)c2ccc(F)cc2F)c1` (stereo unspecified), for which the cytotoxicity at 10 µM is -1.43%.

For the compound `Cc1nc(C)n(CC2CCCN(CCC(=O)Nc3cc(C)on3)C2)n1` (stereo unspecified), the cytotoxicity at 10 µM is -1.68%.

Take `N#Cc1ccc(CC(=O)N2CCC(Nc3cccnn3)CC2)cc1`: the cytotoxicity at 10 µM is -4.11%.

As for `O=C1CCc2cc(C(=O)NCc3ccc(-n4cncn4)nc3)ccc2N1`, the cytotoxicity at 10 µM is -11.5%.

Regarding `Cc1ccc(C(=O)N2CCc3c(CNS(C)(=O)=O)cncc3C2)o1`, the cytotoxicity at 10 µM was -11.3%.

Regarding `Cc1nc(-c2cncnc2C2CCCNC2)no1` (stereo unspecified), the cytotoxicity at 10 µM was determined as 6.88%.

Consider `CC(=O)N1CC(=O)N(c2cccnc2)CC12CCN(Cc1nccs1)C2` (stereo unspecified), for which the cytotoxicity at 10 µM is 6.85%.

Regarding `CN(C)C[C@@H]1CCC[C@@H]2CN(c3nccc(C(F)(F)F)n3)C[C@@H]21`, the cytotoxicity at 10 µM is -2.75%.

In the case of `O=C(NCC1CC1)C1CCC2(CCN(C(=O)c3ccccn3)CC2)O1` (stereo unspecified), the cytotoxicity at 10 µM amounted to 9.74%.

Consider `CC(=O)N1C[C@H]2CCCN(Cc3ccc(C)o3)[C@H]2C1`, for which the cytotoxicity at 10 µM is -1.36%.

For the compound `Cc1cccc(CN2CCC3(CCCN(C(=O)N(C)C)C3)C2=O)n1` (stereo unspecified), the cytotoxicity at 10 µM was found to be 1.44%.

Take `COCC(=O)N1C[C@H]2CCCC(OCc3cccnc3)[C@H]2C1` (stereo partly specified): the cytotoxicity at 10 µM was -5.67%.

As for `Fc1cnc(N2CCC3(CC2)CN(Cc2ccccn2)CCO3)nc1`, the cytotoxicity at 10 µM was found to be 0.35%.

With `CC(=O)NCC1(COc2cnccn2)C[C@@H](O)[C@@H](O)C1` (stereo partly specified), the cytotoxicity at 10 µM stood at 1.47%.

With `CCNc1c(NC(=O)C(C)(C)C)c(=O)oc2ccccc12`, the cytotoxicity at 10 µM is -1.97%.

In the case of `CN1CC2(CCC(C(=O)N3CCOCC3)CC2)Oc2ccccc2C1=O` (stereo unspecified), the cytotoxicity at 10 µM was found to be 5.91%.
